From ChEMBL document CHEMBL1152770, “Inhibitors of hepatitis C virus polymerase: synthesis and biological characterization of unsymmetrical dialkyl-hydroxynaphthalenoyl-benzothiadiazines” (J Med Chem, 2009) come the findings set out here.

Series [1] relates to Hepatitis C virus. In words: Antiviral activity against HCV genotype 1 infected in human assessed as reduction in viral titer after 48 hrs. Type of series: functional, Hepacivirus hominis.
Series [2] relates to Hepatitis C virus. In words: Antiviral activity against HCV isolate Con1 in human Huh7 cells assessed as reduction in viral RNA after 4 days by RT-PCR. The conditions noted are these: isolate Con1, Huh-7, 96 h.
Series [3] has as its system Hepatitis C virus. Nature of the series: Antiviral activity against HCV 1a containing chimeric genotype 1a-H77/1b-con1 subgenom in human Huh7 cells assessed as reduction in viral RNA after 4 days by RT-PCR. The conditions noted are these: subtype 1a, Huh-7, 96 h.
A short description of series [4]: Inhibition of HCV isolate BK NS5B polymerase after 3 hrs by scintillation counting.
The nature of series [5]: Inhibition of HCV isolate H77 NS5B polymerase after 3 hrs by scintillation counting.
Series [6] can be described thus: Plasma concentration in rat at 5 mg/kg, po after 6 hrs. It is filed as ADME, organism-based. Also on record: dose 5 mg/kg, route oral. Summed up:
(§1)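 Vehicle DMSO:PEG400 (10:90, v/v). Dosing at 5 mg/kg in rat and monkey; dog 5 mg/kg or 2.5 mg/kg. Protein precipitation with acetonitrile, then LC-MS/MS in negative-ion MRM (m/z 516.2→437.0) against spiked standards with internal standard.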

A short description of series [7]: Plasma concentration in rat at 5 mg/kg, po after 12 hrs. Also on record: dose 5 mg/kg, route oral. Type of series: ADME, organism-based. The procedure, abridged:
as §1

Series [8] in a line: Ratio of drug level in liver to plasma in rat at 5 mg/kg, po after 6 hrs. It is filed as ADME, organism-based. Also on record: dose 5 mg/kg, route oral. Summed up: (§2)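 Rats dosed orally at 5 mg/kg, four groups, sacrificed at 6 and 12 h. Plasma and liver homogenate extracted by acetonitrile protein precipitation with internal standard and quantified by LC-MS (negative-ion MRM). Liver/plasma ratio taken from the two concentrations.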

Series [9] can be described thus: Ratio of drug level in liver to plasma in rat at 5 mg/kg, po after 12 hrs. It is filed as ADME, organism-based. More on the design: dose 5 mg/kg, route oral. Summed up:
as §2

The nature of series [10]: Drug level in rat liver at 5 mg/kg, po after 6 hrs. The conditions noted are these: read-out: Drug uptake. It is filed as ADME, organism-based. Also on record: dose 5 mg/kg, route oral. Summed up: as §2
Series [11] can be described thus: Drug level in rat liver at 5 mg/kg, po after 12 hrs. The conditions noted are these: read-out: Drug uptake. More on the design: dose 5 mg/kg, route oral. It is filed as ADME, organism-based. Summed up: as §2
Series [12] in a line: Aqueous solubility in 50 mM phosphate buffer at pH 7.4. It is filed as physicochemical. The procedure, abridged:
(§3)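 Equilibrium solubility in PEG 400, in 50 mM citrate buffer pH 4 or in 50 mM phosphate buffer pH 7.4. Buffers brought to ionic strength 0.155 M with NaCl. Vials rotated at 25 °C for 4 days, final pH measured, then supernatant assayed by reverse-phase HPLC at 262 nm against a linear standard curve.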

The nature of series [13]: Solubility in polyethylene glycol 400 at 25 deg C. It is filed as physicochemical. The procedure, abridged: as §3
A short description of series [14]: n-Octanol-phosphate buffer distribution coefficient, log D at pH 7.4. Type of series: physicochemical. The procedure, abridged: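 Compound was dissolved in n-octanol and mixed with 50 mM phosphate buffer, isotonic with NaCl, pH 7.4. The mixture was tumbled at 25 °C, 25 rpm, for 2-3 days, then centrifuged to split the phases. Each phase was assayed by reverse-phase HPLC (UV 262 nm) against a linear standard curve. D is the octanol/buffer concentration ratio.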

Turning to `COc1ccc2c(O[C@@H]3C[C@H]4C(=O)N[C@]5(C(=O)O)C[C@H]5/C=C\CCCCC[C@H](NC(=O)OC5CCCC5)C(=O)N4C3)cc(-c3csc(NC(C)C)n3)nc2c1`, the Activity in the series on Hepatitis C virus [1] is on record as 2. Also, the EC50 with Hepatitis C virus [2] and in the series with Hepatitis C virus [3] was 3 nM in each case.
`CC(C)(C)CC[C@]1(C)C(=O)C(C2=NS(=O)(=O)c3cc(NS(C)(=O)=O)ccc3N2)=C(O)c2ccccc21`: the IC50 in series [4] came to 518 nM; in [5] it was 444 nM.
In the case of `CC(C)CC[C@@]1(C)C(=O)C(C2=NS(=O)(=O)c3cc(NS(C)(=O)=O)ccc3N2)=C(O)c2ccccc21`, the results for the concentration at 6 h in series [6] and in [10] were 445 nM and 3800 ng/g, respectively. Moreover, the results for the concentration at 12 h in series [7] and in [11] were 135 nM and 1430 ng/g, respectively. Besides, the Kp at 6 h in series [8] was 17. The Kp at 12 h in series [9] turned out to be 20.
Regarding `CS(=O)(=O)Nc1ccc2c(c1)S(=O)(=O)N=C(c1c([O-])c3ccccc3n(NC3CCC3)c1=O)N2.[Na+]`, the solubility in series [12] is less than 0.07 µg/mL; in series [13], greater than 191.8 mg/mL. In series [14], this molecule yielded a logD of 1.45.
